Laboratory results taken from ChEMBL document CHEMBL5154715, “Phenolic Lipids Derived from Cashew Nut Shell Liquid to Treat Metabolic Diseases” (J Med Chem, 2022).
Active and inactive are the calls of the source. The rule behind the calls is not given here.

Key:
[1] = Metabolic stability in C57BL/6 mouse liver microsomes assessed as half life; format: ADME, Microsome; conditions: time 2 min
[2] = Metabolic stability in C57BL/6 mouse liver microsomes assessed as parent compound remaining incubated for 120 mins; format: ADME, Microsome; conditions: read-out: Stability
[3] = target: T1, Peroxisome proliferator-activated receptor alpha (Homo sapiens) (UniProt Q07869); assay: Agonist activity at human PPARalpha transfected in HEK293 cells assessed as relative luciferase unit at 50 uM measured after 16 hrs by luciferase reporter gene assay; format: cell-based; conditions: filed as agonist
T1 sequence (whole entry): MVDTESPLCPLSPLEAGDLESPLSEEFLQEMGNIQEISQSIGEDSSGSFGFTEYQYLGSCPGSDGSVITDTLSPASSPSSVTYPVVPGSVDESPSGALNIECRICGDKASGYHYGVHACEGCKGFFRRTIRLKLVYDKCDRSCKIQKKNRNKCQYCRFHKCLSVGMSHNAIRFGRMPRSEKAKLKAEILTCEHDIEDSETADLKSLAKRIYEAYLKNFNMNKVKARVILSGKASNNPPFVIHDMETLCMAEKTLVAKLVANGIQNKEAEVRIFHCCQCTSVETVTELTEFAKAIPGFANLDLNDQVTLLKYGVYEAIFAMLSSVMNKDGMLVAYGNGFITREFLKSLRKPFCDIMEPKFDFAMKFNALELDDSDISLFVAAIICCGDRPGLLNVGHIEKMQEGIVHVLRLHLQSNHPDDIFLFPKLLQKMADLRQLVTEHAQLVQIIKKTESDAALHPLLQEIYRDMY
In short: (§1)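 GAL4-hPPAR (α or γ) plus UAS-luciferase and β-galactosidase transiently co-transfected into HEK293 cells, then treated with 50 μM compound for 16 h. RLU = luciferase/β-galactosidase × time, vehicle (DMSO) set to 1. Mean ± SD, N = 3; one-way ANOVA with Holm–Šidák vs vehicle.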

[4] = target: T2, Peroxisome proliferator-activated receptor gamma (Homo sapiens) (UniProt P37231); assay: Agonist activity at human PPARgamma transfected in HEK293 cells assessed as relative luciferase unit at 50 uM measured after 16 hrs by luciferase reporter gene assay; format: cell-based; conditions: filed as agonist; in short: as §1
T2 sequence (whole entry): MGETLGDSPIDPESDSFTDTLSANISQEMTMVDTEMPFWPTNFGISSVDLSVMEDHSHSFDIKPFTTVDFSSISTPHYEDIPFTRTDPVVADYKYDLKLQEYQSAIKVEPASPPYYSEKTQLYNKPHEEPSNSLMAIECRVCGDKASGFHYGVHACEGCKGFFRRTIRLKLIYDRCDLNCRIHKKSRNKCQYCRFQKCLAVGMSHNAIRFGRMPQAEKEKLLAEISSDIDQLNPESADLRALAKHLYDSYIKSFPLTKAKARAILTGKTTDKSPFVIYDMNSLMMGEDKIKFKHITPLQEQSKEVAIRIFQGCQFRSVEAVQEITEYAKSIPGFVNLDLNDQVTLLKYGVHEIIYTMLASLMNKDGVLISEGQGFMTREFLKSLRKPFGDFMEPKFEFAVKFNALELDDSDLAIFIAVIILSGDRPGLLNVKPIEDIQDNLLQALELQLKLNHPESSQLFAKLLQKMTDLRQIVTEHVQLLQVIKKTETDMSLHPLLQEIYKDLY

[5] = target: T3, Peroxisome proliferator-activated receptor alpha (Homo sapiens, UniProt Q07869); assay: Agonist activity at human PPARalpha expressed in HEK293 cells by luciferase/beta-galactosidase reporter gene assay; format: cell-based
T3 sequence (Q07869 whole entry): T1 sequence (whole entry)
In short: (§2)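 HEK293 cells in charcoal-stripped FBS, calcium phosphate co-transfected with GAL4-hPPAR LBD fusion, UAS-luciferase and β-galactosidase. Ligand added 6–8 h post transfection, full dose–response, harvested 14–16 h later. Luciferase normalized to β-galactosidase.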

[6] = target: T1, Peroxisome proliferator-activated receptor alpha (Homo sapiens); assay: Agonist activity at human PPARalpha expressed in HEK293 cells assessed as maximal activity by luciferase/beta-galactosidase reporter gene assay relative to GW7647; format: cell-based; in short: as §2
[7] = target: T2, Peroxisome proliferator-activated receptor gamma (Homo sapiens); assay: Agonist activity at human PPARgamma expressed in HEK293 cells assessed as maximal activity by luciferase/beta-galactosidase reporter gene assay relative to rosiglitazone; format: cell-based; in short: as §2
[8] = target: T4, Peroxisome proliferator-activated receptor alpha (Mus musculus) (UniProt P23204); assay: Agonist activity at human PPARalpha in mouse hepatocytes assessed as induction of Pdk4 mRNA expression at 50 uM incubated for 16 hrs by quantitative real-time PCR analysis; format: cell-based; conditions: Hepatocyte, filed as agonist
T4 sequence (whole entry): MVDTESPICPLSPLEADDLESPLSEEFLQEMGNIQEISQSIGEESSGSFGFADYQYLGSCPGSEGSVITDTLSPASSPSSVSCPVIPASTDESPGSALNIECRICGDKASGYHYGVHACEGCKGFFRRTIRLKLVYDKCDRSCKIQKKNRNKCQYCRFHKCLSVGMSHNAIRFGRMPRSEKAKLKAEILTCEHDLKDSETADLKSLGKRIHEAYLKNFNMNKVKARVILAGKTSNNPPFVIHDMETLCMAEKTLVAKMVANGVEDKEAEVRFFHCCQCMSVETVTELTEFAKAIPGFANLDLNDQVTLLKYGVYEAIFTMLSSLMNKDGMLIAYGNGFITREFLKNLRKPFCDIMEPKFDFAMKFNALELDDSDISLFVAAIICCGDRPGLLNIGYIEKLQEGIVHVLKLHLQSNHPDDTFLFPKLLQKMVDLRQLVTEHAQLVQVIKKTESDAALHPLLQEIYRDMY
In short: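 Collagenase-perfused mouse primary hepatocytes from WT mice, plated 2 h in attachment medium, overnight in M199 with 5% charcoal-stripped FBS and 1 nM insulin. Treated next day in serum-free M199 with 50 μM compound for 16 h. RNA qPCR (SYBR Green), comparative Ct method.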

[9] = target: T5, Peroxisome proliferator-activated receptor delta (Homo sapiens) (UniProt Q03181)
T5 sequence (whole entry): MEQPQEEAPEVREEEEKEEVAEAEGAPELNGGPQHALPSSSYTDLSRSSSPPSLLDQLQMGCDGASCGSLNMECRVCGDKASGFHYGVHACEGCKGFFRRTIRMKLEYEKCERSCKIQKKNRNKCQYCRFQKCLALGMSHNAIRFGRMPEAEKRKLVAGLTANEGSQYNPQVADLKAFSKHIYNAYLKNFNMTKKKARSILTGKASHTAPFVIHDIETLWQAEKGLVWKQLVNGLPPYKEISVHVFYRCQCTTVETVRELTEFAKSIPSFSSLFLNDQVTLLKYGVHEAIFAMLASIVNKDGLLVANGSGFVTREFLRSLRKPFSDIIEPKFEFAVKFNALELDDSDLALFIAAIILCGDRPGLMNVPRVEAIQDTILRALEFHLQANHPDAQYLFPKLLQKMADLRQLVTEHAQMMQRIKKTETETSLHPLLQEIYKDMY

[10] = target: T2, Peroxisome proliferator-activated receptor gamma (Homo sapiens); assay: Stabilization of human PPARgamma LBD assessed as change in melting temperature at 50 uM by thermal shift assay
[11] = target: T5, Peroxisome proliferator-activated receptor delta (Homo sapiens); assay: Stabilization of human PPARdelta LBD assessed as change in melting temperature at 50 uM by thermal shift assay

| SMILES | half-life [1] [h] | remaining at 2 h [2] [%] | Activity [3] | Activity [4] | EC50 [5] [nM] | Emax [6] [%] | Emax [7] [%] | Activity [8] | EC50 ([9]; HEK293, filed as agonist) [nM] | ΔTm [10] [°C] | ΔTm [11] [°C] | Emax ([6]; filed as agonist) [%] | Emax ([7]; filed as agonist) [%] | EC50 ([9]; HEK293) [nM] |
| --- | --- | --- | --- | --- | --- | --- | --- | --- | --- | --- | --- | --- | --- | --- |
| CCCCCCCCCCCCCCCc1cccc(OC(C)(C)C(=O)O)c1 | 6 | 79 | Active | Active | 500 | 30 | 30 | Active | 33000 | 6.3 | 11.3 |  |  |  |
| CCCCCC/C=C\CCCCCCCc1cccc(OC(C)(C)C(=O)O)c1 | 13.9 | 90 | Active | Active | 700 |  |  | Active | 21000 | 5.6 | 6.8 | > 90 | > 90 |  |
| CCCCCCCCCCCCCCCc1cccc(OC(C)=O)c1C(=O)O | 0.0333 | 0 | Active | Active | 2400 |  |  | Active |  | 4.4 | 12 | > 90 | > 90 | > 50000 |
